RBBP9 inh – blocks human serine hydrolase RBBP9. O75884. recombinant RBBP9, FP-Rh probe fluorescence polarization. inhibition, % at 7.94 µM. 220,000 tested, 0.2% active;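 active = inhibition above the campaign mean of all tested compounds plus 3 SD, cut at about 14% in these data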;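 note: plate controls were DMSO wells with RBBP9 for no effect and wells lacking RBBP9 protein for full effect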
Target sequence (O75884 whole entry, looked up): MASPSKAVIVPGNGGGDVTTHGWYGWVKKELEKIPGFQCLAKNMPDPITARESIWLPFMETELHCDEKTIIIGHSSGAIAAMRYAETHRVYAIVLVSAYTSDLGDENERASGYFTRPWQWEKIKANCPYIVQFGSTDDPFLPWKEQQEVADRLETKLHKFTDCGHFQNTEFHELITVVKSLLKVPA
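System: RBBP9 protein / Quantity: 2.5 µM RBBP9 dispensing solution, before mixing / Also added: Serine-hydrolase probe FP-Rh, 375 nM pre-mixing / Dosing: 7.94 µM single dose, 0.794% DMSO / Timing: enzyme-compound preincubation 30 min, then probe labeling 45 min, 25 °C / Signal: FP readout at 525/598 nm / Controls: DMSO-treated enzyme wells and wells lacking RBBP9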
zVAD death inh – blocks zVAD induced death of L929 cells; viability rescue, % at 10 µM; L929 zVAD necroptosis rescue, ATP luminescence, 24 h; with zVAD 60 µM; 220,000 tested, 0.38% active;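 active = activation, scaled between plate controls, above about 75%, limit read from the data; inactive = activation under that limit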;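 note: 0% = zVAD with DMSO and 100% = DMSO alone without zVAD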
Tb hexokinase – blocks Trypanosoma brucei hexokinase 1 activity; recombinant TbHK1, G6PDH-coupled NADH A340; inhibition, % at 10 µM; AID 1430; 220,000 tested, 0.11% active;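 active = inhibition of 50% or more in the single-dose primary screen; inactive = inhibition below 50%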
PfM18AAP inh-1 – PfM18AAP enzyme inhibition; recombinant PfM18AAP, H-Glu-NHMec fluorogenic cleavage; inhibition, % at 7.35 µM; 290,000 tested, 1.2% active;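 active = inhibition above the campaign mean inhibition over all tested compounds plus 3 SD, cut at about 28% in these data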;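 note: 0% = plate median of test compound wells and 100% = 2 mM ZnCl2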
TNF death inh – inhibitors of TNF-alpha induced necroptosis in Jurkat FADD-/- cells | Jurkat FADD-/- TNF necroptosis rescue, ATP luminescence, 24 h; 0 = TNF only, 100 = no-TNF cells | activation (protection from cell death), % at 10 µM | 220,000 tested, 0.068% active;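 active = activation, meaning protection from cell death, of at least 50% relative to plate controls; inactive = activation below 50%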;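 note: necroptosis triggered by 40 ng/mL TNF-alpha added together with compound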
Hep lipid drop – hepatic lipid droplet formation modulation; AML12 mouse hepatocytes, oleate lipid droplets, BODIPY imaging; 240,000 tested, 0.4% active; inhibition, % at 6.5 µM;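 active = lipid droplet intensity inhibited by at least 50%, with more than 500 cells counted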
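Test system: AML12 hepatocytes (mouse); reagent: oleate loading, 100 µM; dosing: one dose, 6.5 µM compound; incubation: overnight exposure; signal: fluorescence imaging, 20x objective, two fields per well; read-out basis: % inhibition of corrected integrated BODIPY droplet signal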
PfM18AAP inh-2 – PfM18AAP inhibition, confirmation; 2,400 tested, 28% active; inhibition, % at 7.35 µM; AID 2170; recombinant PfM18AAP, H-Glu-NHMec fluorogenic cleavage; shares compounds with PfM18AAP inh-1;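 active = mean inhibition over replicate wells above the hit cutoff set for the earlier primary screen, cut at about 29% in these data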;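 note: 0% = median of test compound wells and 100% = 2 mM ZnCl2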
CTSL1 counter – counter-screen for PFM18AAP inhibitors: confirmation of human cathepsin L inhibitors | shares compounds with PfM18AAP inh-1 | purified cathepsin L1, Z-Leu-Arg-MCA fluorescence | inhibition, % at 5.96 µM | 2,400 tested, under 10 active | AID 2178;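 active = average inhibition across replicates above the hit cutoff set in the earlier primary screen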;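 note: 0% = median of test compound wells and 100% = Z-Phe-Ala-diazomethylketone 1 µM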
Target sequence (P07711 whole entry, looked up): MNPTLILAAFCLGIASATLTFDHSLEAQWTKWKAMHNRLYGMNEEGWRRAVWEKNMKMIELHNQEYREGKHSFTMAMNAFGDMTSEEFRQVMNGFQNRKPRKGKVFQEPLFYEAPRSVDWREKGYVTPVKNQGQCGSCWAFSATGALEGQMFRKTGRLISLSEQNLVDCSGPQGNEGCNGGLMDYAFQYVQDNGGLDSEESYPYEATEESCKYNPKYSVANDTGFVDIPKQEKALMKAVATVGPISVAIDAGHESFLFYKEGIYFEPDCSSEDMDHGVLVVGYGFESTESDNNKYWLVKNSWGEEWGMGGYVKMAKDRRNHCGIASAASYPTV
* hit, by the source's call; nt = no result shown. Only some compounds are listed: those with a hit (about 2% of all), similar ones and a draw of the others.

SMILES	RBBP9 inh	zVAD death inh	Tb hexokinase	PfM18AAP inh-1	TNF death inh	Hep lipid drop	PfM18AAP inh-2	CTSL1 counter
O=C(Nc1ncn[nH]1)c1ccccc1Br	0	0	-3	38*	3	-14	44*	-4
Cc1nnc(N/N=C/c2ccc(Br)cc2)n1N	nt	nt	nt	48*	nt	10	-37	-6
OCCc1c[nH]c2ccc(C(F)(F)F)cc12	nt	nt	nt	-3	nt	nt	nt	nt
CN(c1ccccc1)c1ccc(/C=N/NC(=O)CC#N)cc1	2	0	-29	36*	1	2	-33	9
CCC(=O)n1nc(-c2cccnc2)nc1NCc1ccc(OC)cc1	-2	1	-4	0	0	8	nt	nt
Oc1ccc(NCc2ccccc2OCc2ccccc2)cc1	3	2	14	49*	-3	-17	-21	-2
Cc1ccc(C)c(NC(=S)NNc2ccc(F)cc2F)c1	nt	nt	nt	46*	nt	7	19	-5
CCc1ccc(C(=O)NNc2ccc(S(N)(=O)=O)cc2)cc1	4	-1	-3	35*	1	6	-10	1
N#C/C(=C\c1ccc(O)c(O)c1)C(=O)Nc1cccc2ncccc12	nt	nt	nt	63*	nt	-30	30*	3
NNc1ccc(S(=O)(=O)N2CCCCC2)cn1	-2	1	-10	33*	-1	18	31*	1
O=c1c2cn[nH]c2[nH]c(=S)n1-c1cccc2ccccc12	2	nt	4	51*	1	-11	4	2
Nc1ccc(O)cc1C(=O)OCC(=O)c1ccc(C2CCCCC2)cc1	-1	0	-1	36*	-11	30	-21	-2
Oc1ccc(NC(=S)Nc2ccccc2)cc1	-4	1	-8	11	-4	2	nt	nt
COc1cc(C(=O)OCn2nnc3ccccc3c2=O)cc(OC)c1OC	-4	1	0	6	-2	8	nt	nt
CC(/C=C/c1ccccc1)=N\Nc1nc(C)cc(C)n1	-9	nt	-31	39*	2	-21	-35	-1
CCOC(=O)C1=C(C)N(C)C(=O)NC1c1cc2c(cc1[N+](=O)[O-])OCO2 (stereo unspecified)	5	1	-10	13	-1	-1	nt	nt
C/C(=N\N=C(N)N)c1ccc(Cl)cc1Cl	0	10	1	-11	3	-16	nt	nt
CCOC(=O)N1CCN(C(=O)CSCC(=O)Nc2nc(-c3ccc(OC)cc3)cs2)CC1	10	0	-3	-1	-4	16	nt	nt
NC(N)=NS(=O)(=O)c1ccc(NC(=S)NC(=O)Cc2ccc(Cl)cc2)cc1	nt	nt	nt	4	nt	0	nt	nt
CCO[C@H]1OC(C(=O)O)=C[C@@H](c2ccc3c(c2)OCO3)[C@@H]1CCCO	0	-1	2	20	0	13	nt	nt
Cc1ccc[n+](-c2[nH]c(=O)sc2/C=N/N=C(\[O-])CCn2c3ccccc3c3ccccc32)c1	-3	0	0	-3	0	-1	nt	nt
NS(=O)(=O)c1ccc(CNC(=O)c2cc(-c3cccnc3)nc3ccc(Br)cc23)cc1	nt	nt	nt	-2	nt	-16	nt	nt
COc1ccc2sc(/C=C/c3ccccc3O)[n+](C)c2c1	-62	0	-3	24	1	-3	nt	nt
CCN(CC)c1ccc(C(=S)NC2CCCCC2)cc1	-5	28	-16	1	2	-6	nt	nt
Cc1onc(-c2c(Cl)cccc2Cl)c1NC(=O)NNc1ccccn1	0	0	-6	40*	0	23	13	3
O=C(NN=C1CCC(=NNC(=O)c2ccccn2)CC1)c1ccccn1	5	0	-2	32*	0	8	-17	-1
COc1cc(CNc2ccc(CNc3ncn[nH]3)cc2)cc(Cl)c1OCc1ccccc1	-2	-1	-5	34*	-4	17	-41	1
Cc1sc2nc(CSc3ncn[nH]3)[nH]c(=O)c2c1C	-4	3	0	72*	-1	1	71*	-3
NC1=NC(=O)C(CC(=O)NCc2ccccc2)S1 (stereo unspecified)	-9	0	-8	-45	1	-3	nt	nt

Bioassay records deposited in PubChem by several laboratories.
